Results reported in PubChem BioAssay AID2645 (Broad Institute, 2010).
Active and inactive are the calls of the source.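 How the source made its calls: active means cAMP rise above 50% of the positive control response, mean of two replicates; inactive means cAMP rise at or below 50% of control.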

Tested on: human washed platelets, cAMP competitive ELISA, 5 min
Assay: platelet cAMP elevation by compounds, confirmation, counter-screen for platelet activation inhibitor project, cell-based, competitive ELISA, PGE1 reference (AID 2645)
Conditions: at 10 µM; hits give high values
Method in brief: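 Assay system: Washed donor platelets | Doses: 10 µM, single dose | Timing: 5 min compound treatment | Measured by: Competitive cAMP ELISA, platelet lysates, 0.5% Triton X-100, 0.1 M HCl | Control set: PGE1 1 µM high, DMSO 0.3% neutral | Replicates: Duplicates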

Structure (SMILES): CCC(CC)=N/N=C/c1c(O)n(CC)c2cc(C3=NNC(=O)CC3)ccc12
- cAMP induction, % of PGE1: 109%

Structure (SMILES): COc1cc2c(cc1OC)-c1cc(N3CCCCCC3)nc(=O)n1CC2
- cAMP induction, % of PGE1: 83.7%

Structure (SMILES): O=c1[nH]c2c(s1)C=Nc1ccccc1N2
- cAMP induction, % of PGE1: 163%

Structure (SMILES): COc1ccccc1-n1cc(-c2ccc(Cl)cc2)[nH]c1=O
- cAMP induction, % of PGE1: 32.2% (inactive)

Structure (SMILES): Cc1[nH]c(=O)c(C#N)c(C)c1CSc1ncccn1
- cAMP induction, % of PGE1: 55.4%

Structure (SMILES): COc1ccccc1C(=O)Nc1c[nH]c(=O)[nH]c1=O
- cAMP induction, % of PGE1: 97.7%

Structure (SMILES): COc1cc2c(cc1OC)-c1cc(Nc3ccccc3C)nc(=O)n1CC2
- cAMP induction, % of PGE1: 638%

Structure (SMILES): COc1cc2c(cc1OC)-c1cc(N3CCc4ccccc43)nc(=O)n1CC2
- cAMP induction, % of PGE1: 74.8%

Structure (SMILES): COc1cc2c(cc1OC)/C(=C/C(=O)c1ccc(NC(C)=O)cc1)NCC2
- cAMP induction, % of PGE1: 67.8%

Structure (SMILES): CCOc1cc(/C=N/NC(N)=O)cc(Br)c1OCC(=O)Nc1ccccc1C
- cAMP induction, % of PGE1: 155%

Structure (SMILES): Cc1ccc(-n2c(N)c(C#N)c(-c3ccccc3)c(C#N)c2=O)cc1
- cAMP induction, % of PGE1: -16.7% (inactive)

Structure (SMILES): COc1ccc(/C=N/N(C)c2cc(=O)n(C)c(=O)[nH]2)cc1OC
- cAMP induction, % of PGE1: 136%

Structure (SMILES): COC(=O)CS(=O)(=O)c1ccc2c(c1)CC(=O)N2
- cAMP induction, % of PGE1: 57.2%

Structure (SMILES): O=C(Nc1cccc(NC(=O)c2ccccc2Cl)c1)c1ccco1
- cAMP induction, % of PGE1: -18.7% (inactive)

Structure (SMILES): C/C(=N/NC(=O)C1CCCC1)c1ccc(NC(=O)C(F)(F)F)cc1
- cAMP induction, % of PGE1: -25% (inactive)

Structure (SMILES): COc1cc2c(cc1OC)-c1cc(Nc3ccc(F)cc3)nc(=O)n1CC2
- cAMP induction, % of PGE1: 210%
